The values below come from ChEMBL document CHEMBL6182837, “Discovery and biological evaluation of nitrofuranyl-pyrazolopyrimidine hybrid conjugates as potent antimicrobial agents targeting Staphylococcus aureus and methicillin-resistant S. aureus” (RSC Med Chem, 2025).

Data set [1] has as its system Staphylococcus aureus. Nature of the data set: Disruption of cell membrane integrity in Staphylococcus aureus ATCC 29213 assessed as red fluorescence at 1 to 2 times MIC incubated for 2.5 hrs by DAPI/PI staining based fluorescence microscopy. Format: functional, organism-based. The gist of the method: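 S. aureus treated at 1× and 2× MIC, stained with DAPI (all cells) and PI (damaged membranes), imaged by fluorescence microscopy; vancomycin 2× MIC positive control; untreated blank.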

Data set [2] concerns Staphylococcus aureus. Nature of the data set: Induction of membrane permeabilization in methicillin-resistant Staphylococcus aureus ATCC 15187 at 1 to 8 times MIC measured after 80 mins by PI staining based analysis relative to control. As to conditions: 1.333 h. The format is functional. The gist of the method:
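Propidium iodide uptake measured over time in bacteria exposed to 1×, 2×, 4× and 8× MIC, with vancomycin 4× and 8× MIC and a blank control; percentage membrane permeabilization read up to 80 min.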

For data set [3], the system named is Staphylococcus aureus. Nature of the data set: Bacteriostatic activity against Staphylococcus aureus ATCC 29213 assessed as reduction in bacterial count at MIC incubated for 2 to 24 hrs by time-kill assay. Format: functional. As to conditions: time 2-24 hrs.
Data set [4] deals with Staphylococcus aureus. Nature of the data set: Inhibition of biofilm formation of Staphylococcus aureus ATCC 29213 incubated for 27 hrs by absorbance based method. Format: functional, organism-based.
Data set [5] relates to Staphylococcus aureus. Briefly: Synergistic antibacterial activity against Staphylococcus aureus ATCC 29213 assessed as fractional inhibitory concentration index at 0.02 ug/ml incubated up to 24 hrs in presence of vancomycin by checkerboard analysis. Format: functional. Conditions: dose 0.02 µg/ml. The method in brief:
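Checkerboard microdilution in cation-adjusted MHB, done per CLSI. The compound and partner antibiotic were dissolved in DMSO. The antibiotic was serially diluted across the plate and the compound was twofold serially diluted into the wells to make the combinations. Each well received 0.1 ml of inoculum, a 0.5 McFarland suspension (1.5 × 10^8 CFU ml−1) diluted 1:100 in MHB. Plates were incubated 24 h at 37 °C, then read with Alamar blue (0.04%). FIC index was calculated.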

Data set [6] has as its system Staphylococcus aureus. Briefly: Induction of resistance development in methicillin-resistant Staphylococcus aureus ATCC 15187 at 0.5 MIC measured after […]. As to conditions: 0.5 M. The format is functional, organism-based. The method in brief: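 Bacteria serially passaged under sublethal drug exposure over 20 days, with MIC redetermined at each passage; vancomycin and norfloxacin as controls.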

Data set [7] concerns Staphylococcus aureus. Briefly: Antibacterial activity against Staphylococcus aureus ATCC 29213 incubated for 24 hrs by Alamar blue staining based microdilution method. The format is functional. Background: Resazurin is reduced to fluorescent resorufin, in cell work by metabolically active cells.
Data set [8] relates to Staphylococcus aureus. Nature of the data set: Synergistic bactericidal activity against methicillin-resistant Staphylococcus aureus ATCC 15187 assessed as reduction in bacterial count at 0.075 ug/ml measured after 24 hrs in presence of rifampicin by time-kill assay. The format is functional, organism-based. As to conditions: dose 0.075 µg/ml.
Data set [9] can be described thus: AUC (0 to t) in male Balb/c mouse at 1 mg/kg, iv by LC-MS/MS analysis. Conditions: in vivo. The format is ADME, organism-based. The method in brief:
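Balb/c mice dosed 1 mg kg−1 intravenously or 30 mg kg−1 orally (2.5 mg kg−1 oral also given); plasma PK parameters derived.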

One may read the MIC as the least concentration at which growth counts as inhibited. Broadly, the AUC(0-t) is exposure summed from dosing to a finite time, without extrapolation to infinity. Low values mean low exposure, high ones high exposure.

Converted amounts (≈) assume the structure as drawn. The source made the active and inactive calls. The rule behind the calls is not given here. Bounds are passed on as bounds.

In the case of `CCCc1nn(C)c2c(Nc3ccc(O)cc3)nc(-c3ccc([N+](=O)[O-])o3)nc12`, the result in the data set on Staphylococcus aureus [1] was Active. The Activity is 45% with Staphylococcus aureus [2], under 3 log10CFU with Staphylococcus aureus [3] and “Moderate_effect” in the data set with Staphylococcus aureus [8]. Also, the inhibition entry with Staphylococcus aureus [4] was “Dose-dependent-effect”. Besides, the “fractional inhibitory concentration index (FICI)” value with Staphylococcus aureus [5] came out at 0.5. For the same compound, the result in the data set with Staphylococcus aureus [6] was inactive. In the data set with Staphylococcus aureus [7], this compound returned an MIC of 0.64 µg/mL (≈ 1.62 µM). The compound also came in with an AUC(0-t) in data set [9] of 90.8 ng·h/mL.
